Results reported in ChEMBL document CHEMBL1122033, “Chemistry and hypoglycemic activity of N-[[(Dialkylamino)alkoxy]phenyl]benzamidines” (J Med Chem, 1982).

Columns and labels:
[1] = Lethality in 50% (LD50) of male and female CF-1 strain mice weighing 16-25g, intraperitoneal administration; type: ADME, organism-based; details: both, CF-1, mouse, in vivo, ip
Method in brief: (§1)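 Four mice per dose level. Drug dissolved in distilled water and suspended in 0.5% carboxymethylcellulose or 0.5% gelatin, with pH adjusted by 1 N HCl or 1 N NaOH where the drug tolerated it. Doses logarithmically spaced, given orally or intraperitoneally. Mice observed 7 days after dosing. LD50 derived by the Bliss method, expressed in mg/kg.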

[2] = Dose that produces lethality in 50% (LD50) of male and female carworth farms CF-1 strain mice weighing 16-25 g oral (po) route of administration; type: ADME, organism-based; details: both, CF-1, mouse, in vivo; method in brief: as §1
Rattus norvegicus [3] = test: Blood sugar lowering (hypoglycemic activity) in the glucose-primed rat at a dose of 100 mg/kg; Decrease in blood sugar level.; type: functional
Method in brief: (§2)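 Male Sprague–Dawley rats, 140–150 g, groups of six, fasted 16 h. Each rat got 100 mg glucose s.c. in 0.5 mL isotonic NaCl, then the test agent at once orally as an aqueous carboxymethylcellulose suspension (0.5 mL); controls got vehicle. At 2 h, under light ether, blood was taken by cardiac puncture. Glucose was read by Autoanalyzer (Hoffman method). Values are percent difference from vehicle controls.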

Rattus norvegicus [4] = test: Compound was evaluated for the blood sugar lowering (hypoglycemic activity) in the glucose-primed rat at a dose of 100 mg/kg; Increase in blood sugar level; type: functional; method in brief: as §2
Rattus norvegicus [5] = test: Compound was evaluated for the blood sugar lowering (hypoglycemic activity) in the glucose-primed rat at a dose of 100 mg/kg; type: functional; method in brief: as §2
Cavia porcellus [6] = test: Evaluated in normal, fasted guinea pig for the percentage reduction in blood glucose level after 5 hr as compared to pretreatment blood glucose values at a dose of 100 mg of free base / kg body weight administered orally; type: functional
Method in brief: (§3)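 Male and female Hartley guinea pigs, 450–500 g, were food-deprived (water allowed) 18 h and split by sex into groups of four. A zero-time blood sample was taken by cardiac puncture, then drug was given, and blood was drawn again 5 h later. Percent reduction in blood glucose is relative to pretreatment values.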

Monkey [7] = test: Evaluated in normal, fasted monkey for the percentage reduction in blood glucose level as compared to pretreatment blood glucose values at a dose of 150 mg of free base / kg body weight administered orally; type: functional, Cercopithecidae
Method in brief: (§4)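 Male and female rhesus monkeys (2–3 kg) were food-deprived, with water, for 18 h. Pretreatment blood was taken from the popliteal vein. Dosing was oral by stomach tube, with repeat sampling 5 h post-dose. Results are percent reduction in blood glucose relative to pretreatment values.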

[8] = Lethal dose required to produce 50% lethality in male and female carworth farms CF-1 strain mice weighing 16-25 g administered intraperitoneally; details: both, CF-1, rat, in vivo, ip
[9] = Lethal dose required to produce 50% lethality in male and female carworth farms CF-1 strain mice weighing 16-25 g administered orally; details: both, CF-1, in vivo, po
Rattus norvegicus [10] = test: Evaluated in glucose-primed, fasted rat for the percentage reduction in blood glucose level after 2 hr as compared to control groups at a dose of 50 mg of free base / kg body weight administered orally; type: functional; method in brief: as §2
Rattus norvegicus [11] = test: Evaluated in glucose-primed, fasted rat for the percentage reduction in blood glucose level after 2 hr as compared to control groups at a dose of 100 mg of free base / kg body weight administered orally; type: functional; method in brief: as §2
Rattus norvegicus [12] = test: Evaluated in glucose-primed, fasted rat for the percentage reduction in blood glucose level after 2 h as compared to control groups at a dose of 25 mg of free base / kg body weight administered orally; type: functional; method in brief: as §2
Rattus norvegicus [13] = test: Evaluated in alloxanized, diabetic rat for the percentage reduction in blood glucose level as compared to pretreatment blood glucose values at a dose of 100 mg of free base / kg body weight administered orally.; type: functional
Method in brief: (§5)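 Three days later, rats positive for urine glucose (reagent strip) formed groups of six. Tail-vein blood was taken before oral dosing and again at 5 h. Percent reduction is versus pretreatment glucose.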

Rattus norvegicus [14] = test: Evaluated in alloxanized, diabetic rat for the percentage reduction in blood glucose level as compared to pretreatment blood glucose values at a dose of 200 mg of free base / kg body weight administered orally.; type: functional; method in brief: as §5
Rattus norvegicus [15] = test: Evaluated in glucose primed, adrenalectomized rat for the percentage reduction in blood glucose level as compared to pretreatment blood glucose values at a dose of 25 mg of free base / kg body weight administered orally
[16] = Dose that produces lethality in 50% (LD50) of male and female carworth farms CF-1 strain mice weighing 16-25 g intraperitoneal (ip) route of administration; type: ADME, organism-based; details: both, CF-1, mouse, in vivo; method in brief: as §1
Rattus norvegicus [17] = test: Evaluated for the blood sugar lowering (hypoglycemic activity ) in the glucose-primed rat at a dose of 100 mg/kg; type: functional; method in brief: as §2
Rattus norvegicus [18] = test: Compound was evaluated for the blood sugar lowering (hypoglycemic activity ) in the glucose-primed rat at a dose of 50 mg of base/kg; type: functional; method in brief: as §2
Cavia porcellus [19] = test: Evaluated in normal, fasted guinea pig for the percentage reduction in blood glucose level after 5 hr as compared to pretreatment blood glucose values at a dose of 25 mg of free base / kg body weight administered orally; type: functional; method in brief: as §3
Monkey [20] = test: Evaluated in normal, fasted monkey for the percentage reduction in blood glucose level after 5 hr as compared to pretreatment blood glucose values at a dose of 10 mg of free base / kg body weight administered orally; type: functional, Cercopithecidae; method in brief: as §4
Rattus norvegicus [21] = test: Evaluated in alloxanized, diabetic rat for the percentage reduction in blood glucose level after 5 hr as compared to pretreatment blood glucose values at a dose of 100 mg of free base / kg body weight administered orally; type: functional; method in brief: as §5

SMILES	LD50 [1] [mg/kg]	LD50 [2] [mg/kg]	Change (Rattus norvegicus [3]) [%]	further results
Cc1cccc(/N=C(\Nc2ccc(OCCN(C(C)C)C(C)C)cc2)c2ccccc2)c1C	360	1000	23.2	–
CN/C(=N/c1ccc(OCCN(C(C)C)C(C)C)cc1)c1ccccc1	112	500	–	Change (Rattus norvegicus [4]): 13.1%
CC(C)N(CCOc1ccc(N/C(=N\c2ccc(Cl)cc2)c2ccccc2)cc1)C(C)C	1000	1000	31	–
CC(C)N(CCOc1ccc(N/C(=N\C2CCCCC2)c2ccccc2)cc1)C(C)C	137	373	9.8	–
C=CC/N=C(\Nc1ccc(OCCN(C(C)C)C(C)C)cc1)c1ccccc1	125	653	15	–
CC(C)CN/C(=N/c1ccc(OCCN(C(C)C)C(C)C)cc1)c1ccccc1	80	360	22.8	–
CCN(CC)CCOc1ccc(N/C(=N\c2ccccc2)c2ccccc2)cc1.O=C(O)C(=O)O	100	687	6.8	–
CN(CCOc1ccc(N/C(=N\c2ccccc2)c2ccccc2)cc1)c1ccccc1	587	1000	10.3	–
Br.c1ccc(/N=C(\Nc2ccc(OCCN3CCOCC3)cc2)c2ccccc2)cc1	400	715	–	Change (Rattus norvegicus [5]): 0%
Br.CCN/C(=N/c1ccc(OCCN(C(C)C)C(C)C)cc1)c1ccccc1	100	687	6.8	–
COc1ccc(N/C(=N/c2ccc(OCCN(C(C)C)C(C)C)cc2)c2ccccc2)cc1.Cl	160	687	33.5	–
CC(C)N(CCOc1ccc(N/C(=N\c2ccccc2)c2ccc(Cl)cc2)cc1)C(C)C.Cl	400	1000	3.2	–
Br.c1ccc(/N=C(\Nc2ccc(OCCN3CCCCC3)cc2)c2ccccc2)cc1	142	467	–	Change (Rattus norvegicus [4]): 5.2%
CC(C)N(CCOc1ccc(N/C(=N\c2ccc(Cl)cc2)c2ccccc2)cc1)C(C)C.Cl	–	–	30.9	Reduction (Cavia porcellus [6]): 14%; Reduction (Monkey [7]): 35%; LD50 [8]: 1000 mg/kg; LD50 [9]: 1000 mg/kg; Reduction (Rattus norvegicus [10]): 23.5%; Reduction (Rattus norvegicus [11]): 30.9%; Reduction (Rattus norvegicus [12]): 18.8%; Reduction (Rattus norvegicus [13]): 7.4%; Reduction (Rattus norvegicus [14]): 28.8%; Reduction (Rattus norvegicus [15]): 31.4%
CC(C)N(CCSc1ccc(N/C(=N\c2ccccc2)c2ccccc2)cc1)C(C)C.Cl	285	400	35.6	–
COc1ccc(/C(=N\c2ccc(OCCN3CCCC3)cc2)Nc2ccccc2)cc1.Cl	–	–	14	–
CC(C)N(CCCOc1ccc(N/C(=N\c2ccc(Cl)cc2)c2ccccc2)cc1)C(C)C.Cl	187	1000	18.3	–
Br.COc1ccc(N/C(=N/c2ccc(OCCCN3CCCC3)cc2)c2ccccc2)cc1	108	400	25.7	–
Br.COc1ccc(N/C(=N/c2ccc(OCCN3CCCC3)cc2)c2ccccc2)cc1	148	900	35	–

SMILES	LD50 [1] [mg/kg]	LD50 [2] [mg/kg]	Change (Rattus norvegicus [3]) [%]	further results
CCCCN(CCCC)CCCOc1ccc(N/C(=N\c2ccccc2)c2ccccc2)cc1.Cl	148	867	10.9	–
Br.c1ccc(CN(CCOc2ccc(N/C(=N\c3ccccc3)c3ccccc3)cc2)Cc2ccccc2)cc1	–	–	–	Change (Rattus norvegicus [5]): 0%
Br.CC(C)N(CCOc1ccc(N/C(=N\c2ccc(F)cc2)c2ccccc2)cc1)C(C)C	143	630	26	–
COc1ccc(N/C(=N/c2ccc(OCCCN(C(C)C)C(C)C)cc2)c2ccccc2)cc1.Cl	108	450	34.1	–
CCCCN(CCCC)CCOc1ccc(N/C(=N\c2ccccc2)c2ccccc2)cc1.Cl	160	800	22.5	–
CC(C)N(CCc1ccc(/C(=N\c2ccccc2)Nc2ccccc2)cc1)C(C)C.Cl	–	587	32.4	LD50 [16]: 160 mg/kg
CC(C)N(CCOc1ccc(N/C(=N\c2ccc(Cl)c(Cl)c2)c2ccccc2)cc1)C(C)C.Cl	400	1000	13.8	–
Cl.c1ccc(/N=C(\Nc2ccc(SCCN3CCCC3)cc2)c2ccccc2)cc1	200	587	12.5	–
Br.CN(C)CCOc1ccc(N/C(=N\c2ccccc2)c2ccccc2)cc1	112	500	–	Change (Rattus norvegicus [4]): 13.1%
Br.c1ccc(/N=C(\Nc2ccc(OCCCN3CCCC3)cc2)c2ccccc2)cc1	125	543	23.5	–
CC(C)N(CCOc1ccccc1/N=C(/Nc1ccccc1)c1ccccc1)C(C)C.Cl	253	840	18.3	–
COc1ccc(/C(=N\c2ccc(OCCN(C(C)C)C(C)C)cc2)Nc2ccccc2)cc1.Cl	140	475	18.5	–
Br.COc1ccc(N/C(=N/c2ccc(OCCCN3CCCC3)cc2)c2ccc(C)cc2)cc1	43	400	12.6	–
CC(C)N(CCOc1ccc(N/C(=N\c2cccc(C(F)(F)F)c2)c2ccccc2)cc1)C(C)C.Cl	400	1000	–	Change (Rattus norvegicus [17]): 0%
CC(C)N(CCOc1ccc(N/C(=N\Cc2ccccc2)c2ccccc2)cc1)C(C)C.Cl	187	450	–	Change (Rattus norvegicus [5]): 0%
Br.CN(CCOc1ccc(N/C(=N\c2ccccc2)c2ccccc2)cc1)Cc1ccccc1	233	500	15.9	–
CC(C)N(CCOc1cccc(N/C(=N\c2ccccc2)c2ccccc2)c1)C(C)C.Cl	107	240	–	Change (Rattus norvegicus [18]): 28.1%
CCCCNC(=N)NC(=N)N [BUFORMIN]	–	–	–	LD50 [8]: 140 mg/kg; LD50 [9]: 500 mg/kg; Reduction (Rattus norvegicus [11]): 0%
N=C(N)NC(=N)NCCc1ccccc1 [PHENFORMIN]	–	–	–	Reduction (Cavia porcellus [19]): 46%; Reduction (Monkey [20]): 50%; Reduction (Rattus norvegicus [11]): 0%; Reduction (Rattus norvegicus [21]): 62%
